Laboratory results reported in ChEMBL document CHEMBL1128434, “Gonadotropin-releasing hormone antagonists: novel members of the azaline B family” (1995).
Values belong to the compound of their own block, whether it stands above or below them. Calls of active or inactive are those of the source. The calls are words filed in the database; no cut-off is given here.

Legend:
[1] = molecular target: T1, Gonadotropin-releasing hormone receptor (Rattus norvegicus) (UniProt P30969); assay: In vitro potency to inhibit GnRH-mediated LH secretion by cultured pituitary cells relative to [Ac-delta-Pro1,DFpa2,DTrp36]GnRH.; assay type: functional, cell-based; settings: Pituitary gland cell
T1 sequence (whole entry): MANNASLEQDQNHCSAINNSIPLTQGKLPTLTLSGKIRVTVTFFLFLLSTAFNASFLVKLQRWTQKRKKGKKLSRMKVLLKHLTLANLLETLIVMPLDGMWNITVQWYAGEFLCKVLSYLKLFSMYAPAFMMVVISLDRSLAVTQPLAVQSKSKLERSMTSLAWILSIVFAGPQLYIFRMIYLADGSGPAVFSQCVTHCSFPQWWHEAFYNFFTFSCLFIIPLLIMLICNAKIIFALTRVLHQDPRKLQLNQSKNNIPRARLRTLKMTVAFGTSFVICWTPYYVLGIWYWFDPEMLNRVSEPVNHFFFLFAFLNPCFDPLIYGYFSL
Outline: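 Dispersed rat pituitary cells in culture; antagonist inhibition of GnRH-stimulated LH secretion. Potency expressed relative to standard antagonist [Ac-Δ3Pro1,D4FPhe2,DTrp3,6]GnRH taken as 1.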

[2] = organism: Rattus norvegicus; assay: Effect in the anti ovulatory assay (AOA) in rats expressed as no. of rats ovulating/No of rats treated at 1.0 mg; 2/8; assay type: functional
[3] = molecular target: T1, Gonadotropin-releasing hormone receptor (Rattus norvegicus); assay: Duration of action, measured using castrated male rat assay to inhibit luteinizing hormone release.; fully active at 24 hr but not at 48 hr; assay type: functional
[4] = molecular target: T1, Gonadotropin-releasing hormone receptor (Rattus norvegicus); assay: Effect in the anti ovulatory assay (AOA) in rats expressed as no. of rats ovulating/No of rats treated at 2.5 mg; 0/8; assay type: functional
[5] = organism: Rattus norvegicus; assay: Effect in the anti ovulatory assay (AOA) in rats expressed as no. of rats ovulating/No of rats treated at 1.0 mg; 6/6; assay type: functional
[6] = organism: Rattus norvegicus; assay: Effect in the anti ovulatory assay (AOA) in rats expressed as no. of rats ovulating/No of rats treated at 0.5 mg; 4/4; assay type: functional
[7] = organism: Rattus norvegicus; assay: Effect in the anti ovulatory assay (AOA) in rats expressed as no. of rats ovulating/No of rats treated at 1.0 mg; 1/8; assay type: functional
[8] = organism: Rattus norvegicus; assay: Effect in the anti ovulatory assay (AOA) in rats expressed as no. of rats ovulating/No of rats treated at 1.0 mg; 4/6; assay type: functional
[9] = organism: Rattus norvegicus; assay: Effect in the anti ovulatory assay (AOA) in rats expressed as no. of rats ovulating/No of rats treated at 2.5 mg; 2/8; assay type: functional
[10] = organism: Rattus norvegicus; assay: Effect in the anti ovulatory assay (AOA) in rats expressed as no. of rats ovulating/No of rats treated at 1.0 mg; 3/7; assay type: functional
[11] = organism: Rattus norvegicus; assay: Effect in the anti ovulatory assay (AOA) in rats expressed as no. of rats ovulating/No of rats treated at 0.5 mg; 3/3; assay type: functional
[12] = organism: Rattus norvegicus; assay: Effect in the anti ovulatory assay (AOA) in rats expressed as no. of rats ovulating/No of rats treated at 1.0 mg; 11/15; assay type: functional
[13] = organism: Rattus norvegicus; assay: Effect in the anti ovulatory assay (AOA) in rats expressed as no. of rats ovulating/No of rats treated at 1.0 mg; 5/8; assay type: functional
[14] = organism: Rattus norvegicus; assay: Effect in the anti ovulatory assay (AOA) in rats expressed as no. of rats ovulating/No of rats treated at 0.5 mg; 3/4; assay type: functional
[15] = organism: Rattus norvegicus; assay: Effect in the anti ovulatory assay (AOA) in rats expressed as no. of rats ovulating/No of rats treated at 1.0 mg; 9/12; assay type: functional
[16] = organism: Rattus norvegicus; assay: Effect in the anti ovulatory assay (AOA) in rats expressed as no. of rats ovulating/No of rats treated at 1.0 mg; 2/9; assay type: functional
[17] = organism: Rattus norvegicus; assay: Effect in the anti ovulatory assay (AOA) in rats expressed as no. of rats ovulating/No of rats treated at 1.0 mg; 4/15; assay type: functional
[18] = organism: Rattus norvegicus; assay: Effect in the anti ovulatory assay (AOA) in rats expressed as no. of rats ovulating/No of rats treated at 2.5 mg; 0/2; assay type: functional
[19] = organism: Rattus norvegicus; assay: Effect in the anti ovulatory assay (AOA) in rats expressed as no. of rats ovulating/No of rats treated at 0.5 mg; 8/8; assay type: functional
[20] = organism: Rattus norvegicus; assay: Effect in the anti ovulatory assay (AOA) in rats expressed as no. of rats ovulating/No of rats treated at 100 mg; 0/4; assay type: functional
[21] = organism: Rattus norvegicus; assay: Effect in the anti ovulatory assay (AOA) in rats expressed as no. of rats ovulating/No of rats treated at 50 mg; 4/8; assay type: functional
[22] = organism: Rattus norvegicus; assay: Effect in the anti ovulatory assay (AOA) in rats expressed as no. of rats ovulating/No of rats treated at 10 mg; 2/2; assay type: functional
[23] = organism: Rattus norvegicus; assay: Effect in the anti ovulatory assay (AOA) in rats expressed as no. of rats ovulating/No of rats treated at 250 mg; 4/4; assay type: functional
[24] = organism: Rattus norvegicus; assay: Duration of action measured using castrated male rat assay to inhibit luteinizing hormone release.; fully active at 48 hr but not at 72 hr; assay type: functional
[25] = organism: Rattus norvegicus; assay: Effect in the anti ovulatory assay (AOA) in rats expressed as no. of rats ovulating/No of rats treated at 2.5 mg; 3/3; assay type: functional
[26] = organism: Rattus norvegicus; assay: Duration of action measured using castrated male rat assay to inhibit luteinizing hormone release.; In active at 24 hr; assay type: functional, organism-based

SMILES: CC(=O)N[C@H](Cc1ccc2ccccc2c1)C(=O)N[C@H](Cc1ccc(Cl)cc1)C(=O)N[C@H](Cc1cccnc1)C(=O)N[C@@H](CO)C(=O)N[C@@H](Cc1ccc(NC(=O)[C@H](C)Nc2n[nH]c(N)n2)cc1)C(=O)N[C@H](Cc1ccc(NC(=O)[C@@H](C)Nc2n[nH]c(N)n2)cc1)C(=O)N[C@@H](CC(C)C)C(=O)N[C@@H](CCCCNC(C)C)C(=O)N1CCC[C@H]1C(=O)N[C@H](C)N
Relative potency [1]: 0.36 | No. of rats ovulated [2]: 2 | Duration of action [3]: 24 h

SMILES: CC(=O)N[C@H](Cc1ccc2ccccc2c1)C(=O)N[C@H](Cc1ccc(Cl)cc1)C(=O)N[C@H](Cc1cccnc1)C(=O)N[C@@H](CO)C(=O)N[C@@H](Cc1ccc(NC(=O)[C@@H](C)Nc2n[nH]c(N)n2)cc1)C(=O)N[C@H](Cc1ccc(NC(=O)[C@H](C)Nc2n[nH]c(N)n2)cc1)C(=O)N[C@@H](CC(C)C)C(=O)N[C@@H](CCCCNC(C)C)C(=O)N1CCC[C@H]1C(=O)N[C@H](C)N
Relative potency [1]: 0.4 | No. of rats ovulated [6]: 4 | No. of rats ovulated [7]: 1

SMILES: CC(=O)N[C@@H](CC(N)=O)C(=O)Nc1ccc(C[C@H](NC(=O)[C@H](CO)NC(=O)[C@@H](Cc2cccnc2)NC(=O)[C@@H](Cc2ccc(Cl)cc2)NC(=O)[C@@H](Cc2ccc3ccccc3c2)NC(C)=O)C(=O)N[C@H](Cc2ccc(NC(=O)[C@@H](CC(N)=O)NC(C)=O)cc2)C(=O)N[C@@H](CC(C)C)C(=O)N[C@@H](CCCCNC(C)C)C(=O)N2CCC[C@H]2C(=O)N[C@H](C)N)cc1
No. of rats ovulated [8]: 4 | No. of rats ovulated [9]: 2

SMILES: CC(=O)N[C@H](Cc1ccc2ccccc2n1)C(=O)N[C@H](Cc1ccc(Cl)cc1)C(=O)N[C@H](Cc1cccnc1)C(=O)N[C@@H](CO)C(=O)N[C@@H](Cc1ccc(Nc2n[nH]c(N)n2)cc1)C(=O)N[C@H](Cc1ccc(Nc2n[nH]c(N)n2)cc1)C(=O)N[C@@H](CC(C)C)C(=O)N[C@@H](CCCCNC(C)C)C(=O)N1CCC[C@H]1C(=O)N[C@H](C)N
No. of rats ovulated [15]: 9

SMILES: CC(=O)N[C@H](Cc1ccc2ccccc2c1)C(=O)N[C@H](Cc1ccc(Cl)cc1)C(=O)N[C@H](Cc1cccnc1)C(=O)N[C@@H](CO)C(=O)N(C)[C@@H](Cc1ccc(Nc2n[nH]c(N)n2)cc1)C(=O)N[C@H](Cc1ccc(Nc2n[nH]c(N)n2)cc1)C(=O)N[C@@H](CC(C)C)C(=O)N[C@@H](CCCCNC(C)C)C(=O)N1CCC[C@H]1C(=O)N[C@H](C)N
Relative potency [1]: 1.9 | No. of rats ovulated [16]: 2 | Duration of action [3]: 24 h

SMILES: CC(=O)N[C@@H](Cc1c[nH]cn1)C(=O)Nc1ccc(C[C@H](NC(=O)[C@H](CO)NC(=O)[C@@H](Cc2cccnc2)NC(=O)[C@@H](Cc2ccc(Cl)cc2)NC(=O)[C@@H](Cc2ccc3ccccc3c2)NC(C)=O)C(=O)N[C@H](Cc2ccc(NC(=O)[C@@H](Cc3c[nH]cn3)NC(C)=O)cc2)C(=O)N[C@@H](CC(C)C)C(=O)N[C@@H](CCCCNC(C)C)C(=O)N2CCC[C@H]2C(=O)N[C@H](C)N)cc1
Relative potency [1]: 0.47 | No. of rats ovulated [17]: 4 | No. of rats ovulated [18]: 0 | No. of rats ovulated [19]: 8 | Duration of action [3]: 24 h

SMILES: CC(=O)N[C@H](Cc1ccc2ccccc2c1)C(=O)N[C@H](Cc1ccc(Cl)cc1)C(=O)N[C@H](Cc1cccnc1)C(=O)N[C@@H](CO)C(=O)N(C)[C@@H](Cc1ccc(Nc2n[nH]c(N)n2)cc1)C(=O)N[C@H](Cc1ccc(Nc2n[nH]c(N)n2)cc1)C(=O)N[C@@H](CC(C)C)C(=O)N[C@@H](Cc1ccc(NC(C)C)cc1)C(=O)N1CCC[C@H]1C(=O)N[C@H](C)N
No. of rats ovulated [20]: 0 | No. of rats ovulated [21]: 4 | No. of rats ovulated [22]: 2

SMILES: CC(=O)N[C@H](Cc1ccc2ccccc2c1)C(=O)N[C@H](Cc1ccc(Cl)cc1)C(=O)N[C@H](Cc1cccnc1)C(=O)N[C@@H](CO)C(=O)N[C@@H](Cc1ccc(NC(=O)Nc2cccc(Cl)c2)cc1)C(=O)N[C@H](Cc1ccc(NC(=O)Nc2cccc(Cl)c2)cc1)C(=O)N[C@@H](CC(C)C)C(=O)N[C@@H](CCCCNC(C)C)C(=O)N1CCC[C@H]1C(=O)N[C@H](C)N
No. of rats ovulated [23]: 4

SMILES: CC(=O)N[C@H](Cc1ccc2ccccc2c1)C(=O)N[C@H](Cc1ccc(Cl)cc1)C(=O)N[C@H](Cc1cccnc1)C(=O)N[C@@H](CO)C(=O)N[C@@H](Cc1ccc(NC(=O)CNc2n[nH]c(N)n2)cc1)C(=O)N[C@H](Cc1ccc(NC(=O)CNc2n[nH]c(N)n2)cc1)C(=O)N[C@@H](CC(C)C)C(=O)N[C@@H](CCCCNC(C)C)C(=O)N1CCC[C@H]1C(=O)N[C@H](C)N
Relative potency [1]: 1.1 | Duration of action [24]: 48 h | No. of rats ovulated [13]: 5 | No. of rats ovulated [14]: 3

The next lines start with results.

No. of rats ovulated [4]: 0
SMILES: CCCC(=O)Nc1ccc(C[C@H](NC(=O)[C@H](CO)NC(=O)[C@@H](Cc2cccnc2)NC(=O)[C@@H](Cc2ccc(Cl)cc2)NC(=O)[C@@H](Cc2ccc3ccccc3c2)NC(C)=O)C(=O)N[C@H](Cc2ccc(NC(=O)CCC)cc2)C(=O)N[C@@H](CC(C)C)C(=O)N[C@@H](CCCCNC(C)C)C(=O)N2CCC[C@H]2C(=O)N[C@H](C)N)cc1
No. of rats ovulated [5]: 6

Relative potency [1]: 2.8
SMILES: CC(=O)Nc1ccc(C[C@@H](NC(=O)[C@H](Cc2ccc(O)cc2)NC(=O)[C@H](CO)NC(=O)[C@@H](Cc2cccnc2)NC(=O)[C@@H](Cc2ccc(Cl)cc2)NC(=O)[C@@H](Cc2ccc3ccccc3c2)NC(C)=O)C(=O)N[C@@H](CC(C)C)C(=O)N[C@@H](CCCCNC(C)C)C(=O)N2CCC[C@H]2C(=O)N[C@H](C)N)cc1
No. of rats ovulated [10]: 3 | No. of rats ovulated [11]: 3

Relative potency [1]: 0.65
SMILES: CC(=O)N[C@H](Cc1ccc2ccccc2c1)C(=O)N[C@H](Cc1ccc(Cl)cc1)C(=O)N[C@H](Cc1cccnc1)C(=O)N[C@@H](CO)C(=O)N[C@@H](Cc1ccc(NC(=O)c2n[nH]c(N)n2)cc1)C(=O)N[C@H](Cc1ccc(NC(=O)c2n[nH]c(N)n2)cc1)C(=O)N[C@@H](CC(C)C)C(=O)N[C@@H](CCCCNC(C)C)C(=O)N1CCC[C@H]1C(=O)N[C@H](C)N
No. of rats ovulated [6]: 4 | No. of rats ovulated [12]: 11

Relative potency [1]: 0.85 | Duration of action [3]: 24 h
SMILES: CC(=O)NCC(=O)Nc1ccc(C[C@H](NC(=O)[C@H](CO)NC(=O)[C@@H](Cc2cccnc2)NC(=O)[C@@H](Cc2ccc(Cl)cc2)NC(=O)[C@@H](Cc2ccc3ccccc3c2)NC(C)=O)C(=O)N[C@H](Cc2ccc(NC(=O)CNC(C)=O)cc2)C(=O)N[C@@H](CC(C)C)C(=O)N[C@@H](CCCCNC(C)C)C(=O)N2CCC[C@H]2C(=O)N[C@H](C)N)cc1
No. of rats ovulated [13]: 5 | No. of rats ovulated [14]: 3

Relative potency [1]: 0.36
SMILES: CC(=O)NCCCC[C@H](NC(=O)[C@H](CO)NC(=O)[C@@H](Cc1cccnc1)NC(=O)[C@@H](Cc1ccc(Cl)cc1)NC(=O)[C@@H](Cc1ccc2ccccc2c1)NC(C)=O)C(=O)N[C@H](CCCCNC(C)=O)C(=O)N[C@@H](CC(C)C)C(=O)N[C@@H](CCCCNC(C)C)C(=O)N1CCC[C@H]1C(=O)N[C@H](C)N
No. of rats ovulated [25]: 3 | Duration of action [26]: inactive
